In publication PMC3839535 (Nature chemical biology, 2013):
Entries after “also recorded” stand apart in the source; their conditions may differ.

Experiments:
[1] = target: T1, mouse melanopsin (Mus musculus, UniProt Q9QXZ9); assay: Melanopsin photocurrent in Xenopus oocytes; format: cell-based
T1 sequence (Q9QXZ9 1-521): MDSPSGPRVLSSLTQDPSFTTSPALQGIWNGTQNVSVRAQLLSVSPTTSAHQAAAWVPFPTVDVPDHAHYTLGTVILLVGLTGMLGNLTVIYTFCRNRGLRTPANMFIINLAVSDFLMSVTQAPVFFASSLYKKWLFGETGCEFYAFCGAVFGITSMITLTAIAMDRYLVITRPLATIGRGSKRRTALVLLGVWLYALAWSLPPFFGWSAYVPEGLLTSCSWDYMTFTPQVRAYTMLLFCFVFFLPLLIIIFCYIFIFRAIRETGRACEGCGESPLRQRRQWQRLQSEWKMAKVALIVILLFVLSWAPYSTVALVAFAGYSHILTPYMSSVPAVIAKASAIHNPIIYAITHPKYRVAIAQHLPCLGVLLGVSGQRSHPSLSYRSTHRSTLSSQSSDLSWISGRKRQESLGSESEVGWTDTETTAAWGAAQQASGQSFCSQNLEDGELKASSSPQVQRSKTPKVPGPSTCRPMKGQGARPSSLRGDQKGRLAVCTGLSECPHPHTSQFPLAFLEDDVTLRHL
Outline: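 Stage IV Xenopus oocytes injected with in vitro transcribed, polyadenylated mRNAs for mouse melanopsin, TrpC3, Gαq and Arrb1. Test compound was perfused for 3 min at increasing concentrations before 50 µM 11-cis retinal was added. Melanopsin photocurrent was recorded intracellularly in response to 60 s white light, averaged over n = 5 oocytes.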

[2] = target: T2, human melanopsin (Homo sapiens, UniProt Q9UHM6); assay: Radioligand binding with [^3H]2-AA41612 to CHO^Opn4 cell membranes; conditions: competition binding
T2 sequence (Q9UHM6 1-478): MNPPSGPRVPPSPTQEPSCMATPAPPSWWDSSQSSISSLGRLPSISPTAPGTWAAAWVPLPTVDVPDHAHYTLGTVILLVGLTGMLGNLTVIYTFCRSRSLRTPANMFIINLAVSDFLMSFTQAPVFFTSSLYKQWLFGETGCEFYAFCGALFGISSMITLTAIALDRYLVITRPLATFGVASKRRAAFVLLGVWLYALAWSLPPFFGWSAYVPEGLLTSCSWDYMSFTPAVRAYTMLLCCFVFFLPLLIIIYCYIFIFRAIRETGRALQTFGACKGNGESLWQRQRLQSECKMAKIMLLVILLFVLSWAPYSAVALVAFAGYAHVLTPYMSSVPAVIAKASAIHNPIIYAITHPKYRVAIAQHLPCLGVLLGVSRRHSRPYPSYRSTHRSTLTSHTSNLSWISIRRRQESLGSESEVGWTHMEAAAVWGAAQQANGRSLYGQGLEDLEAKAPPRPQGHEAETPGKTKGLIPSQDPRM
Outline: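 Membranes came from light-exposed CHO cells stably expressing human melanopsin. Cells were sonicated in ice-cold 20 mM Tris-HCl, 10 mM EDTA, pH 7.4, then spun at 200g for 5 min and 40,000g for 20 min at 4 °C, and washed. Assay buffer was 50 mM Tris-HCl, 1 mM EDTA, 5 mM MgSO4, pH 7.4. Saturation binding used increasing concentrations of [3H] radioligand. Competition binding used 300 pM radioligand against increasing competitor for 2 h in the dark at 25 °C. Reactions were filtered through PEI-treated glass fibre filters and counted by scintillation. Nonspecific binding was defined with 10 µM 9-cis retinal, and specific binding was taken as total minus nonspecific.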

[3] = target: T2, human melanopsin; assay: Ca^2+ release assay in CHO^Opn4 cells; format: cell-based
[4] = test system: 74 biological targets including GPCRs and ion channels; assay: Radioligand binding panel of 74 biological targets; conditions: 10 µM
[5] = test system: rod/cone photoreceptors; assay: Electroretinogram; format: in vivo; conditions: WT C57BL/6J and Opn4^−/− mice, 30 mg kg^-1, recorded within 30 min of administration, versus vehicle
[6] = test system: mice; assay: Pupillary light reflex; format: in vivo; conditions: 10^13 ph.cm^−2.s^−1
Outline: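 rd, WT and Opn4−/− mice carried an acrylic headpost and had at least 1 wk of recovery. Dark-adapted mice received vehicle or compound at 30 mg kg−1 IP 20 min before the first light, plus tropicamide in the left eye. The right eye was filmed under IR at 30 Hz. Each 5 min sequence was 1 min dark, 1 min 480 nm light (1 × 10^13 or 1 × 10^10 ph.cm−2.s−1), then 3 min dark. Sequences were repeated 19, 29 and 39 min post-injection. Pupil diameter was normalised to the mean of the first 20 s of darkness; n = 6–7.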

[7] = test system: neonatal mice; assay: Negative phototaxis assay; format: in vivo; conditions: WT neonatal pups (P7-P9), 30 mg kg^−1 sub-cutaneous, 480 nm light
Outline: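 WT and Opn4−/− pups aged P7–P9 were tested once daily. Pups were dark-adapted for 1 h, then given vehicle or compound at 30 mg kg−1 s.c. Each pup wore a head reflective sticker and sat in a transparent tube for 10 min. After 5 min of darkness, the head end was lit with 480 nm light at 9.5 × 10^15 ph/cm2/s. IR video covered 2 min before and 5 min after light onset. Head distance was scored in 1 s bins, and mean activity was compared before and after light. Pups without any bin above 1.3 mm/bin before light were excluded.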

[8] = Pharmacokinetics: retina and brain levels after IP dosing; format: in vivo; conditions: mice, 30 mg kg^−1 IP, within 2 h
Outline: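 Mice were dosed at 30 mg kg−1 IP, and retina and brain were sampled at several times afterwards. Frozen brains were homogenised in four volumes of 50% water/30% 2-propanol/20% DMSO and spiked with internal standard. Samples were centrifuged and the supernatant analysed by LC/MS/MS. Quantitation used a standard curve (0–5,000 ng/ml) prepared in homogenate.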

Hill slope, displacement of [^3H]2-AA41612 [2]	IC50 [3]	Structure (SMILES)	IC50 [1]	inhibition of radioligand binding to a panel of 74 biological targets [4]	effect on rod and rod/cone electroretinogram [5]	effect on PLR under high light intensity ([6]; Wild type (WT) mice)	attenuation of pupil constriction in response to light ([6]; adult rd mice, 30 mg kg^−1 i.p. 20 min prior)	effect on light aversion (negative phototaxis) behavior [7]	fraction cleared from the retina [8]	slope of Schild regression (dose ratio) plot ([3]; versus 9-cis retinal, light-exposed CHO^Opn4 cells)
~1.0	15.8 ± 1.8 nM	COc1cc(Cl)c(S(=O)(=O)N2CCCCC2)cc1Cl [AA41612, 1-(2,5-Dichloro-4-methoxy-benzenesulfonyl)-piperidine]	20 nM							
~1.0		CC1=C(/C=C/C(C)=C\C=C\C(C)=C\C=O)C(C)(C)CCC1 [9-cis retinal, reference compound]								

Structure (SMILES)	Hill slope, displacement of [^3H]2-AA41612 [2]	IC50 [3]	IC50 [1]	inhibition of radioligand binding to a panel of 74 biological targets [4]	effect on rod and rod/cone electroretinogram [5]	effect on PLR under high light intensity ([6]; Wild type (WT) mice)	attenuation of pupil constriction in response to light ([6]; adult rd mice, 30 mg kg^−1 i.p. 20 min prior)	effect on light aversion (negative phototaxis) behavior [7]	fraction cleared from the retina [8]	slope of Schild regression (dose ratio) plot ([3]; versus 9-cis retinal, light-exposed CHO^Opn4 cells)
COc1ccc(S(=O)(=O)N2CCCCC2)cc1C [AA92593, 1-((4-methoxy-3-methylphenyl)sulfonyl)piperidine]	~1.0		190 nM	failed to inhibit radioligand binding	no noticeable inhibition of rod/cone photoreceptors	attenuated PLR	~ 50%	significantly reduced; also recorded: remarkably reduced light aversion behavior	> 95%	0.9
